Compound activity as filed in PubChem.
The full list was thinned out, with hits kept by preference.
Mdm2 ligase inh – blocks human Mdm2 ubiquitin ligase activity. Q00987. cell-based MDM2 ubiquitination luciferase reporter, 2 h; 0 = plate control, 100 = twice control, blank-subtracted. signal enhancement, % at 5 µM. 0.11% of 210,000 active. AID 1230;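 active means signal enhancement of 30% or more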;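 further: luminescence tracks abundance of the self-degrading MDM2-luciferase fusion protein; higher signal means inhibition of MDM2 E3 ligase activity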
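Test system: stable mammalian line carrying autodegrading MDM2–luciferase fusion reporter; quantity: 2000 cells in each well; times: 4 h cell settling then 2 h compound exposure, 37 °C; detection: luminescence with SteadyLite reagent, 15 min at room temperature; evaluation: percent signal gain over controls, blank-subtracted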
Lmaj promast – inhibitors of Leishmania major promastigote growth; 9% of 200,000 active; AID 1063; inhibition, % at 10 µM; Leishmania major promastigotes, resazurin fluorescence viability; in the data active means inhibition above about 50%;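 further: promastigotes grown with compound for 44 hours at 28 °C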
S1P4 antagonist – human S1P4 receptor antagonism. S1P4-expressing cells, antagonist mode, reporter read-out. inhibition, % at 4.98 µM. 0.26% of 220,000 active; in the data active means inhibition above about 29%;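 further: 0% = wells stimulated with agonist and 100% = vehicle wells without agonist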
S1P3 antagonist – S1P3 (human) receptor antagonism; Q99500; CHO S1P3 NFAT-BLA reporter, FRET fluorescence, antagonist mode; inhibition, % at 4.98 µM; 0.27% of 170,000 active; AID 485;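 active means inhibition above the plate cutoff, the mean inhibition of test wells on that plate plus 3 SD, cut at about 28% in these data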;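 further: cells challenged with S1P at its EC80 of 0.8 µM; blue over green emission ratio from cleaved BLA substrate after 4 h stimulation; 0% = S1P-stimulated wells and 100% = unstimulated DMSO-only wells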
Target sequence (Q99500 whole entry, looked up): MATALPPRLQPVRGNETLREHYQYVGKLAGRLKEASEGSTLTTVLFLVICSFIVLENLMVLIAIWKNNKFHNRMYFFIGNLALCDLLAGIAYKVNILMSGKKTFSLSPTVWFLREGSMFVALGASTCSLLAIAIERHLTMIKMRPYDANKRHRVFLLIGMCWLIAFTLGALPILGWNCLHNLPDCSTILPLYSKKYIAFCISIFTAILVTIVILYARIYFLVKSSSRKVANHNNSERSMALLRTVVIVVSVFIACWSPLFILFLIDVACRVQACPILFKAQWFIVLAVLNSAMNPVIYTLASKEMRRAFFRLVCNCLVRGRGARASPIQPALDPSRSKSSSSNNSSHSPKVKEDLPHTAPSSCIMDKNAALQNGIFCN
S1P4 ag – agonists of human S1P4 receptor | O95977 | S1P4-expressing cell line, agonist reporter assay | activation, % at 4.98 µM | 0.35% of 220,000 active; in the data active means activation above about 11%;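 further: 0% = DMSO vehicle and 100% = reference agonist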
An asterisk follows results filed as active; / = no result given.

SMILES | Mdm2 ligase inh | Lmaj promast | S1P4 antagonist | S1P3 antagonist | S1P4 ag
CC1CCN(S(=O)(=O)c2cc([N+](=O)[O-])ccc2Cl)CC1 | -14 | 55* | 17 | 10 | 0
COc1ccc(C2=C(Nc3ccc(F)cc3)c3ccccc3C2=O)cc1 | 0 | -1 | 2 | / | 1
COc1ccc(C(=O)C2CCCN(C(=O)Cn3nc(C)cc3C)C2)cc1F (stereo unspecified) | -9 | / | -12 | 2 | -1
COc1ccccc1N(CC(=O)NCc1ccccc1)C(=O)CCC(=O)Nc1cc(C)ccn1 | 9 | -3 | -1 | / | -3
CCc1nnc(NC(=O)CSc2nnc(-c3ccc(NS(=O)(=O)c4ccccc4)cc3)o2)s1 | -10 | -2 | -3 | -1 | 2
CCS(=O)(=O)c1nc(S(=O)(=O)c2ccc(C)cc2)c(NCCCN(C)C)s1 | -15 | 48 | 10 | -17 | -1
O=C(N/N=C/c1cccc(OC(=O)c2ccco2)c1)c1ccc(F)cc1 | -11 | -4 | 26 | 0 | 1
Cc1cc(C(=O)CCl)c(C)n1-c1ccon1 | -7 | 97* | -8 | 10 | -1
COc1cc2c(cc1OC)C(c1ccc(-c3ccc(Cl)c(Cl)c3)o1)=NCC2 | -2 | 71* | -11 | / | 2
Cc1cccc(-c2nc(Nc3ccc(N4CCOCC4)cc3)c3ccccc3n2)c1 | -3 | 74* | -5 | -4 | 2
O=C(c1cccnc1)N1CCc2ccccc2C1 | -22 | 1 | 19 | 24 | -1
Cc1cc2c(cc1C)C(c1ccccc1Br)CC(=O)N2 (stereo unspecified) | 5 | 99* | -14 | 10 | -1
CC(C)CNC(=S)NC(=O)c1ccc(Cl)cc1Cl | -14 | -6 | -5 | 17 | 0
O=C(CSc1nc2ncc(Cl)cc2[nH]1)N(Cc1ccccc1)C1CCS(=O)(=O)C1 (stereo unspecified) | -23 | 0 | -4 | -12 | 1
C(=C\c1nc(N2CCCC2)c2ccccc2n1)/c1ccccc1 | -9 | 71* | -10 | 3 | 0
O=C(C1CCN(S(=O)(=O)N2CCCCC2)CC1)N1CCCCC1 | -5 | -3 | 5 | -1 | -1
CCOc1ccc(CN(C)CCc2ccccn2)cc1 | 2 | -1 | 6 | -14 | 1
CCOc1cccc(CNc2ccc(O)cc2)c1OCc1ccccc1Cl | 5 | 99* | -21 | / | 2
CCOC(=O)N1CCN(S(=O)(=O)c2ccc(C(=O)NNc3nc4c(C)cc(C)cc4s3)cc2)CC1 | / | 88* | 10 | -1 | 0
COc1cc(OC)cc(C(=O)Nc2nnc(NC(=S)Nc3ccccc3)s2)c1 | -12 | 55* | -5 | -13 | 1
Cc1ccc(C(OCC(C)(C)C[N+](C)(C)C)c2ccccc2)cc1 (stereo unspecified) | -11 | 100* | 6 | -17 | 0
COc1ccc(NC2=Nc3cccc4cccc2c34)cc1OC | -2 | 34 | -5 | / | 1
CCOc1ccc2nc3sc(C(=O)N4CCOCC4)c(N)c3cc2c1 | -62 | 93* | -16 | 5 | 2
CCOC(=O)N1CCC(NC(=O)CSc2cc(=O)n(C)c3ccc(Cl)cc23)CC1 | / | / | / | 14 | /
C=CCc1ccc(OCCCCOc2ccc(C(=O)O)cc2)c(OC)c1 | 1 | -9 | -3 | -12 | 0
SMILES | Mdm2 ligase inh | Lmaj promast | S1P4 antagonist | S1P3 antagonist | S1P4 ag
COCCNC(=O)CCn1c(=O)oc2ccccc21 | -10 | 70* | -22 | -36 | 0
O=C(Nc1ccc(Nc2ccccc2)cc1)C(Cl)(Cl)Cl | -4 | 78* | -12 | 0 | 1
COc1cccc(C2=NOC(C(=O)Nc3cccnc3Cl)C2)c1 (stereo unspecified) | -8 | 4 | -9 | -24 | 0
O=C(COC(=O)c1cccc(NS(=O)(=O)c2ccc(F)c(F)c2)c1)NC(=O)NC1CCCCC1 | 7 | 82* | -19 | -5 | 0
CN(C)CC/C=C1/c2ccccc2Sc2ccc(Cl)cc21 | -10 | / | 2 | 8 | 0
CN1CCN(C2OC(=O)c3ccccc32)CC1 (stereo unspecified) | -10 | -6 | -9 | / | 3
